Data on 2 compounds can be found in ChEMBL document CHEMBL4400568, “The design of 1,4-naphthoquinone derivatives and mechanisms underlying apoptosis induction through ROS-dependent MAPK/Akt/STAT3 pathways in human lung cancer cells” (Bioorg Med Chem, 2019).

Data set [1] has as its system NCI-H460. Description: Cytotoxicity against human NCI-H460 cells assessed as reduction in cell viability after 24 hrs by MTT assay. Type of data set: functional, cell-based. In short, it runs like this:
(§1)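 Log-phase cells seeded at 1 × 10⁴ per well. Lung cancer lines (A549, NCI-H23, NCI-H460) and normal lines (IMR-90, QSG-7701, HEK-293A) each exposed to 1, 3, 10, 30 and 100 μM for 24 h. MTT (5 mg/mL stock) added for 2 h at 37°C, formazan dissolved in DMSO, absorbance read at 490 nm. Three independent experiments, mean ± SD.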

Data set [2] deals with IMR-90. Description: Cytotoxicity against human IMR90 cells assessed as reduction in cell viability after 24 hrs by MTT assay. Type of data set: cell-based. To be noted: imr-90, 24 h. An outline of the steps: as §1
A short description of data set [3]: Cytotoxicity against human QSG7701 cells assessed as reduction in cell viability after 24 hrs by MTT assay. Type of data set: cell-based. An outline of the steps: as §1
A general note: Tetrazolium dyes change colour on reduction, which living cells bring about.

For data set [4], the system named is A549. Put plainly: Induction of apoptosis in human A549 cells assessed as nuclear condensation at 3 uM by Annexin V-FITC/propidium iodide staining-based flow cytometric analysis. The conditions noted are these: TDE = time-dependent effect. Type of data set: functional, cell-based. In short, it runs like this: (§2)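 A549 cells seeded at 1 × 10⁵ cells/well, exposed to 3 μM for 3, 6, 12 and 24 h. Then incubated in binding buffer and stained with Annexin V-FITC and PI for 20 min in the dark. Apoptotic cells were scored by fluorescence microscopy and flow cytometry. Three independent experiments, mean ± SD.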
(In general: In flow cytometry, cells or beads pass a laser one at a time.)

Data set [5] relates to A549. Description: Induction of apoptosis in human A549 cells assessed as decrease in Bcl-2 expression at 3 uM after 24 hrs by Western blot analysis. It counts as functional, cell-based. In short, it runs like this:
(§3)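 A549 cells exposed to 3 μM for 3, 6, 12 or 24 h; where NAC is used, 10 mM NAC is added 30 min before 24 h treatment. Lysate protein (30 μg) is run on 12% SDS-PAGE, blotted to nitrocellulose, blocked in 5% milk, primary antibody overnight at 4°C, then HRP anti-IgG. β-actin loading control; densitometry; three independent experiments, mean ± SD.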
For orientation: In western blotting, separated proteins are transferred to a membrane and probed.

Data set [6] deals with A549. Description: Induction of apoptosis in human A549 cells assessed as increase in Bad levels at 3 uM after 24 hrs by Western blot analysis. Type of data set: functional, cell-based. In short, it runs like this:
as §3

Data set [7] deals with A549. Description: Induction of apoptosis in human A549 cells assessed as early apoptotic cells at 3 uM after 3 hrs by Annexin V-FITC/propidium iodide staining-based flow cytometric analysis (reference value: 2.73%). It counts as functional.
Data set [8] has as its system A549. Description: Induction of apoptosis in human A549 cells assessed as late apoptotic cells at 3 uM after 6 hrs by Annexin V-FITC/propidium iodide staining-based flow cytometric analysis (reference value: 4.52%). It counts as functional.
The test system of data set [9] is A549. Put plainly: Induction of apoptosis in human A549 cells assessed as early apoptotic cells at 3 uM after 24 hrs by Annexin V-FITC/propidium iodide staining-based flow cytometric analysis (reference value: 2.73%). It counts as functional.
The subject of data set [10] is A549. Put plainly: Cell cycle arrest in human A549 cells assessed as accumulation of cells at G2 phase at 3 uM after 12 hrs by propidium iodide staining-based flow cytometric analysis (reference value: 24.02%). It counts as functional.
In data set [11] the test system is A549. Description: Cell cycle arrest in human A549 cells assessed as accumulation of cells at S phase at 3 uM after 24 hrs by propidium iodide staining-based flow cytometric analysis (reference value: 13.85%). It counts as functional.
The test system of data set [12] is A549. Put plainly: Cell cycle arrest in human A549 cells assessed as accumulation of cells at G2 phase at 3 uM after 24 hrs by propidium iodide staining-based flow cytometric analysis (reference value: 24.02%). It counts as functional.
In data set [13] the test system is A549. Put plainly: Cell cycle arrest in human A549 cells assessed as decrease in cyclinD1/E levels at 3 uM by Western blot analysis. Type of data set: functional, cell-based. The conditions noted are these: TDE = time-dependent effect. In short, it runs like this: as §3
Data set [14] concerns A549. Description: Cell cycle arrest in human A549 cells assessed as increase in p21 levels at 3 uM by Western blot analysis. It counts as functional, cell-based. The conditions noted are these: TDE = time-dependent effect. An outline of the steps:
as §3

The test system of data set [15] is A549. Put plainly: Inhibition of ERK in human A549 cells assessed as decrease in STAT3 phosphorylation at 3 uM after 3 to 24 hrs by Western blot analysis. It counts as cell-based. In short, it runs like this:
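A549 cells exposed to 3 μM for 3, 6, 12 or 24 h. Lysate protein (30 μg) run on 12% SDS-PAGE and blotted to nitrocellulose. Membranes blocked in 5% skim milk, primary antibodies at 4°C overnight, then HRP anti-IgG secondary for 1 h at room temperature. β-actin was the internal control. Bands quantified by densitometry; three independent experiments, mean ± SD.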

In data set [16] the target is T1, MAP kinase p38 (Homo sapiens) (UniProt O15264+Q15759+Q16539+P53778). Description: Activation of p38 phosphorylation in human A549 cells at 3 uM after 3 to 24 hrs by Western blot analysis. Type of data set: cell-based. An outline of the steps: as §3
Data set [17] concerns the target T1, MAP kinase p38 (Homo sapiens). Put plainly: Modulation of p38 MAPK in human A549 cells assessed as increase in cleaved caspase-3 level measured after 24 hrs in presence of p38 inhibitor SB203580 by Western blot analysis. Type of data set: cell-based. In short, it runs like this: (§4)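 A549 cells pre-incubated for 30 min with 12.1 μM kinase inhibitor: SB203580 (p38), SP600125 (JNK), FR180204 (ERK) or LY10249 (Akt). Compound treatment followed for 24 h. Lysates (30 μg protein) analysed by 12% SDS-PAGE and nitrocellulose immunoblot with HRP detection. Three independent experiments, mean ± SD.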

The target in data set [18] is RAC-alpha serine/threonine-protein kinase (Homo sapiens) (UniProt P31749). Put plainly: Modulation of AKT in human A549 cells assessed as decrease in CDK6 levels measured after 24 hrs in presence of Akt inhibitor-LY10249 by Western blot analysis. Type of data set: cell-based. In short, it runs like this:
as §4

The target is the same in data set [19]. Put plainly: Modulation of AKT in human A549 cells assessed as decrease in cyclinD1 levels measured after 24 hrs in presence of Akt inhibitor-LY10249 by Western blot analysis. Type of data set: cell-based. In short, it runs like this:
as §4

For data set [20], the system named is A549. Put plainly: Induction of ROS generation in human A549 cells assessed as intracellular ROS level at 3 uM after 6 hrs by DCFH-DA staining-based flow cytometric analysis (reference value: 51.8%). It counts as functional. An outline of the steps:
(§5)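 A549 cells loaded with DCFH-DA (10 μM per legend) for 30 min, then exposed to 3 μM at 37°C for 3, 6, 12 or 24 h. After two PBS washes, intracellular fluorescence is quantified by flow cytometry. Three independent experiments, mean ± SD.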

Data set [21] deals with A549. Description: Induction of ROS generation in human A549 cells assessed as intracellular ROS level at 3 uM after 24 hrs by DCFH-DA staining-based flow cytometric analysis (reference value: 51.8%). It counts as functional. In short, it runs like this:
as §5

Data set [22] relates to A549. Put plainly: Induction of apoptosis in human A549 cells assessed as late apoptotic cells at 3 uM in presence of NAC by Annexin V-FITC/propidium iodide staining-based flow cytometric analysis (reference value: 0.22%). Type of data set: functional.
The test system of data set [23] is A549. Description: Inhibition of ERK in human A549 cells assessed as decrease in STAT3 phosphorylation at 3 uM after 24 hrs in presence of NAC by Western blot analysis. Type of data set: cell-based. An outline of the steps: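 A549 cells pretreated with 10 mM NAC for 30 min, then exposed to compound for 24 h. Lysate protein (30 μg) resolved on 12% SDS-PAGE and transferred to nitrocellulose. Probed with primary antibodies overnight at 4°C, then HRP secondary. Band densities from three independent experiments, mean ± SD.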

The subject of data set [24] is A549. Description: Induction of apoptosis in human A549 cells at 3 uM by Annexin V-FITC/propidium iodide staining-based flow cytometric analysis. It counts as functional, cell-based. To be noted: TDE = time-dependent effect. In short, it runs like this: as §2

Calls of active or inactive are those of the source. No cut-off for these calls is given here.

Sequence of RAC-alpha serine/threonine-protein kinase (Homo sapiens) (P31749 whole entry): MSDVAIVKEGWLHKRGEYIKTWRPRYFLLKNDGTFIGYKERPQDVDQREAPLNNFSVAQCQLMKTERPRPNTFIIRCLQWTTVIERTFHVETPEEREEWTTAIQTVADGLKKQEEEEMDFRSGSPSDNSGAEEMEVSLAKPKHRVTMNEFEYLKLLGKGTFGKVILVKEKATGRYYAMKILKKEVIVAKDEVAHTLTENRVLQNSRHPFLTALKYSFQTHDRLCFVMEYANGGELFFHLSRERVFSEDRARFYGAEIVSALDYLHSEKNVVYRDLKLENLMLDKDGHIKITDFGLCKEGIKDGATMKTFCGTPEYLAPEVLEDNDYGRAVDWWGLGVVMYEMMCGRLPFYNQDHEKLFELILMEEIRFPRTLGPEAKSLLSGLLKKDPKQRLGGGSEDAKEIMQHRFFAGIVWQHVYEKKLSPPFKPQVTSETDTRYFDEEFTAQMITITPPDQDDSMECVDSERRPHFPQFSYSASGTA

`CCCCCCCCCS(=O)(=O)C12OC1C(=O)c1c(OC)ccc(OC)c1C2=O` (stereo not drawn): the outcome in data set [1], in [5], in data set [6], in data set [16], in [18] and in data set [19] was Active. Besides, the Activity entry was “Non-Toxic” in [2]; “Non-Toxic” in data set [3]; “Tde” in data set [4]; 8.15% in [7]; 6.43% in [8]; 24.66 - 30.02% in data set [9]. In addition, the Activity in [10] is 20.99%; in data set [11], 6.03%; in data set [12], 19.84%; in data set [13] it was “Tde”; in [14], “Tde”; in [20] it was 59.58%. For the same compound, the Activity in data set [21] was 70.81%; in [22], 3.03%; in [24], “Tde”. Further, the inhibition entry in [15] was “Active”. Also, in data set [17], the result was inactive. Also, the inhibition result in [23] is “inactive”.
Take `CCCS(=O)(=O)C12OC1C(=O)c1c(OC)ccc(OC)c1C2=O` (stereo not drawn): the outcome in data set [1], in [5], in [6], in data set [16], in data set [18] and in [19] was Active. Further, the Activity entry was “Non-Toxic” in data set [2]; “Non-Toxic” in data set [3]; “Tde” in data set [4]; 13.29% in data set [7]; 7.11% in data set [8]; 48.76% in data set [9]. The Activity in [10] is 17.49%; in data set [11] it was 7.41%; in data set [12] it was 17.13%; in data set [13], “Tde”; in data set [14], “Tde”; in [20], 60.04%. For the same compound, the Activity is 76.35% in data set [21], 2.67% in [22] and “Tde” in [24]. In [15], the inhibition result is “Active”. In data set [17], the outcome was inactive. Further, the inhibition result in data set [23] is “inactive”.
